Wee1 stabilizer: human Wee1 degradation inhibition, primary screen. P30291. reporter increase, % at 5 µM. AID 1321. HeLa Luc-Wee1K328M stability, luciferase luminescence; 100% = proteasome inhibitor MG132 effect. hit rate 1.2% among 220,000;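 active = activation above the mean of all tested compounds plus 3 SD, set per screening run, cut at about 8.8% in these data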;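 note: cells exposed to compound for 20 h before luminescence read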
Target sequence (P30291 whole entry K328M): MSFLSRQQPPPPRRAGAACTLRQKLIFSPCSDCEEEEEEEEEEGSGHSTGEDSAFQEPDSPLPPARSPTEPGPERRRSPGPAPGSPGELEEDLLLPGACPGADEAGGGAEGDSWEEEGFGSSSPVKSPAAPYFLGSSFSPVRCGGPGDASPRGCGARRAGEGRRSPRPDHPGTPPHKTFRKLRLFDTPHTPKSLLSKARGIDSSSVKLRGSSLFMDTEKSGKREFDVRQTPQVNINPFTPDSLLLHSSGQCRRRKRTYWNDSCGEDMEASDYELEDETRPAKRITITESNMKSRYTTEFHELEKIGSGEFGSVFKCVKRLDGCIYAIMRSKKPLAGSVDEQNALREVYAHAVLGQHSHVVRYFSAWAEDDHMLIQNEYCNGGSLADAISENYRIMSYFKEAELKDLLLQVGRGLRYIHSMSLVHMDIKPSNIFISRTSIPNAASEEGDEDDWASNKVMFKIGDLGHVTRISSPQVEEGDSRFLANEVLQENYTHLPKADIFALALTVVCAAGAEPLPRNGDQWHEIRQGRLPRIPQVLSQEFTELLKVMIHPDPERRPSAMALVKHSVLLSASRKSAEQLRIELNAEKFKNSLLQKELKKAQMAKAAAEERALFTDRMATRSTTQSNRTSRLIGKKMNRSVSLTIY
Autophagy mod: alters autophagy in cells; calls only at 10 µM (by protocol); hit rate 0.98% among 190,000; MEF GFP-LC3 puncta imaging; test concentration mostly 10 µM;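 active = percentage of spot-positive cells more than 3 SD above its plate mean, without a fluorescence outlier flag or 80% toxicity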
MT stabilizer: microtubule stabilizers in HeLa cells; % tubulin-high responders, % at 10 µM; AID 2205; hit rate 0.83% among 200,000; HeLa tubulin immunostaining HCS, 24 h; share of cells brighter than vehicle mean+2SD;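 active = plate Z-score above 3 for both tubulin-high and condensed-nucleus cell shares, with cell loss under 80%, at 10 µM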;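 note: anti alpha tubulin signal scored within the nucleus-defined area of each cell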
b-catenin transl: alters nuclear translocation of beta-catenin in HeLa cells | immunofluorescence imaging | nuclear translocation activity, % at 5 µM | hit rate 0.3% among 190,000;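 active = nuclear translocation activity above 50% at 5 µM, with a well cell count of 50 or more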;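 note: per-cell ratio of nuclear to cytoplasmic median beta-catenin stain intensity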
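Test system: human HeLa cells, endogenous beta-catenin. Times: 24 h compound exposure, 37°C. Measured by: beta-catenin immunofluorescence imaging with DAPI.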
Insulin prom up: MIN6 insulin promoter up-regulation | MIN6 insulin promoter-GFP reporter, high-content imaging; hits give high values | z-score at 5 µM | hit rate 0.3% among 190,000 | AID 1625;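 active = z-score above 3 at 5 µM with at least 500 cells counted in the well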
Numbers stand for hits. Only some compounds are listed: those with a hit (about 2.9% of all), similar ones and a draw of the others.

CC(=O)Nc1ccc(C(=O)OCC(=O)c2ccc(C)c([N+](=O)[O-])c2)cc1 was read as Wee1 stabilizer inactive, Autophagy mod inactive, MT stabilizer inactive, b-catenin transl inactive and Insulin prom up inactive.
For CC[n+]1c(/C=C2/C=C(C)CC(C)C2)sc2ccccc21 (stereo not given) the results were Wee1 stabilizer inactive, Autophagy mod inactive, MT stabilizer inactive, b-catenin transl inactive and Insulin prom up inconclusive.
For O=C1C2C3C=CC(CC3)C2C(=O)N1c1ccccc1[N+](=O)[O-] (stereo not given) the results were Wee1 stabilizer inactive, Autophagy mod inactive, MT stabilizer inactive and b-catenin transl inactive.
Cc1nc2ncccn2c1-c1csc(Nc2ccc(O)cc2)n1 was read as Wee1 stabilizer inactive, Autophagy mod inactive, MT stabilizer inactive, b-catenin transl inactive and Insulin prom up inactive.
For O=C(CSc1nnc(NC(=O)c2c(F)cccc2F)s1)Nc1ccc(F)cc1 the results were Wee1 stabilizer 10, Autophagy mod inactive, MT stabilizer inactive, b-catenin transl inactive and Insulin prom up inactive.
For Cc1nn(-c2ccccc2)c(C)c1/C=N/NC(=O)c1cc(C(C)(C)C)[nH]n1 the results were Wee1 stabilizer inactive, Autophagy mod inactive, MT stabilizer inactive, b-catenin transl inactive and Insulin prom up inactive.
`Cc1cc(Br)ccc1SCC(=O)OCC(=O)NC1CC1` gave Wee1 stabilizer 10.4, Autophagy mod inactive, MT stabilizer inactive, b-catenin transl inactive and Insulin prom up inactive.
For O=C(c1ccc(Cl)cc1[N+](=O)[O-])N1CCN(c2ccccn2)CC1 the results were Wee1 stabilizer 9.3, Autophagy mod inactive, MT stabilizer inactive and b-catenin transl inactive.
For Cc1nc(NC(=O)c2ccc(Cl)cc2)sc1-c1csc(Nc2cccc(F)c2)n1 the results were Wee1 stabilizer inactive, Autophagy mod inactive, MT stabilizer 40, b-catenin transl inactive and Insulin prom up inactive.
Screening O=C(NCc1ccccc1)c1cccc(COc2ccccc2Cl)c1 returned Wee1 stabilizer inactive, Autophagy mod inactive, MT stabilizer inactive, b-catenin transl inactive and Insulin prom up inactive.
`c1ccc(-c2nc(N3CCOCC3)c3ccccc3n2)nc1` gave Wee1 stabilizer inactive, Autophagy mod inactive, MT stabilizer inactive, b-catenin transl inactive and Insulin prom up inactive.
`COc1ccccc1-n1cnc2cc(NCc3ccccn3)ccc21` gave Wee1 stabilizer inactive, Autophagy mod inactive and MT stabilizer 30.
Screening O=C(Cn1nnc(-c2ccccc2NC(=O)c2ccco2)n1)Nc1ccccc1 returned Wee1 stabilizer inactive, Autophagy mod inactive, MT stabilizer inactive, b-catenin transl inactive and Insulin prom up inactive.
O=C(NC1C=CS(=O)(=O)C1)c1sc2ccccc2c1Cl (stereo not given) was read as Wee1 stabilizer inactive, Autophagy mod inactive, MT stabilizer inactive, b-catenin transl inactive and Insulin prom up 3.9.
Screening O=C1N=C(N2CCOCC2)S/C1=C/c1cc2c(cc1[N+](=O)[O-])OCO2 returned Wee1 stabilizer 9.1, b-catenin transl inactive and Insulin prom up inactive.
For O=C(C1CCCN(Cc2ccccc2)C1)N1CCCCC1 (stereo not given) the results were Wee1 stabilizer inactive, Autophagy mod inactive, MT stabilizer inactive and Insulin prom up inactive.
`Clc1cccc2c1Sc1ccccc1CC2N1CCNCC1` (stereo not given) gave Wee1 stabilizer inactive, Autophagy mod inactive, MT stabilizer inactive, b-catenin transl inactive and Insulin prom up inactive.
O=C(Nc1ccc(NC(=S)NC(=O)C(c2ccccc2)c2ccccc2)cc1)c1ccccc1 was read as Wee1 stabilizer inactive, Autophagy mod inactive and MT stabilizer 39.5.
`COc1ccc(Cl)cc1NC(=O)CC(C)c1ccccc1` (stereo not given) gave Wee1 stabilizer inactive, Autophagy mod inactive, MT stabilizer inactive and b-catenin transl inactive.
For COc1ccc(C(=S)Nc2ccc(N(C)C)cc2)cc1 the results were Wee1 stabilizer inactive, Autophagy mod inactive, MT stabilizer inactive, b-catenin transl inactive and Insulin prom up inactive.
For Cc1ccccc1NC(=O)CSC1=C(C#N)C(c2ccsc2)CC(=O)N1 (stereo not given) the results were Wee1 stabilizer inactive, Autophagy mod inactive, MT stabilizer 26, b-catenin transl inactive and Insulin prom up inactive.
O=C(NCC1OCCCN1S(=O)(=O)c1cc(F)ccc1F)C(=O)NC1CCCCC1 (stereo not given) was read as Wee1 stabilizer inactive, Autophagy mod inactive, MT stabilizer inactive, b-catenin transl inactive and Insulin prom up inactive.
Cc1cc(C)c(C(=O)Nc2ccc(Br)c(C(F)(F)F)c2)c(C)c1 was read as Wee1 stabilizer inactive, Autophagy mod inactive, MT stabilizer inactive and Insulin prom up inactive.

Source: PubChem BioAssay
